The record followed here is ChEMBL document CHEMBL2396579, “Synthesis and in vitro photocytotoxicity of coumarin derivatives for one- and two-photon excited photodynamic therapy” (J Med Chem, 2013).

Converted amounts (≈) assume the structure as drawn. The source made the active and inactive calls. No cut-off for these calls is given here.

Series [1] deals with HepG2. Description: Photocytotoxicity against human HepG2 cells assessed as growth inhibition incubated for 4 hrs in dark prior to 20 mW cm'-2 laser irradiation for 20 mins followed by 24 hrs incubation in dark by CCK8 assay. Format: functional, cell-based. Particulars: HepG2, light or radiation study. The method in brief:
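HepG2 cells were loaded with photosensitizer for 4 h and then irradiated with a 532 nm laser for 20 min at 20 mW cm−2. They were kept in the dark for 24 h before the viability test. IC50 is the concentration giving 50% growth inhibition.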

Series [2] relates to HepG2. Description: Intracellular ROS generation in human HepG2 cells at 20 uM after 4 hrs by DCFH-DA-based fluorescence analysis. It is filed as functional, cell-based. In a few lines:
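Intracellular ROS in HepG2 cells was detected with the probe 2,7-dichlorodihydrofluorescein diacetate (DCFH-DA), which ROS convert to fluorescent 2,7-dichlorofluorescein.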

A short description of series [3]: Octanol-water partition coefficient, log P of the compound. Format: physicochemical.
Series [4] is described as follows: Drug uptake in human HepG2 cell mitochondria at 10 uM after 4 hrs by confocal laser scanning microscopy. Format: ADME. Particulars: hepg2, 4 h.
A short description of series [5]: Solubility of the compound in PBS buffer at pH 7.4. It is filed as physicochemical.
Series [6] has as its system HepG2. Description: Cellular uptake in human HepG2 cells at 20 uM after 4 hrs by fluorescence spectrophotometry. It is filed as ADME, cell-based. The following applies: hepg2, 4 h. The method in brief:
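HepG2 cells were incubated with 20 μM photosensitizer for different times and intracellular concentration was measured at each time point. Mean ± SD, three replicates.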

The test system of series [7] is HepG2. The series is described as follows: Dark cytotoxicity against human HepG2 cells after 24 hrs by CCK-8 assay. Particulars: HepG2, 24 h. It is filed as cell-based. The method in brief: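 HepG2 cells exposed to a range of photosensitizer concentrations (tested up to 50 μM) for 24 h without light before the viability test. IC50 is the concentration giving 50% growth inhibition.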

Series [8] concerns HepG2. Description: Photocytotoxicity against human HepG2 cells assessed as cell viability at 20 uM incubated for 4 hrs prior to 630 mW laser irradiation for 10 mins followed by 24 hrs incubation in dark by CCK-8 assay. Format: functional. Particulars: for viability at 20 µM: HepG2, light or radiation study, read-out: Activity. The method in brief:
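HepG2 cells were incubated with 20 μM photosensitizer for 4 h and split into two equal series. One series received 800 nm femtosecond laser light (1.64 W cm−2, 1 kHz, 130 fs) for 10 min; the other stayed dark as control. Both were held 24 h in the dark before viability was read. Photosensitizer-free cells were also irradiated. Mean ± SD, three replicates.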

For `CCN(CC)c1ccc(/C=C/C(=O)c2cc3ccc(OCCOCCOCCOC)cc3oc2=O)cc1`, the IC50 in series [1] was 8.1 µM; in series [7], above 50 µM. Also, the result in series [2] was Active. The same compound showed a logP in series [3] of 3. The Drug uptake entry in series [4] and in series [6] was “Active” each time. The compound further returned a solubility in series [5] of 1.1 µg/mL (≈ 2.16 µM). The viability at 20 µM in series [8] came out at 70%.

As for `CCN(CC)c1ccc2cc(C(=O)/C=C/c3ccc(N(C)CCOCCOCCOCCOC)cc3)c(=O)oc2c1`, the IC50 was 3.9 µM in series [1] and above 50 µM in series [7]. Also, the result in series [2] was Active. In addition, in series [3], the logP came to 3.4. For the same compound, the Drug uptake result in series [4] and in series [6] was “Active” in each case. In series [5], this compound had a solubility of 26 µg/mL (≈ 45.9 µM). In addition, the viability at 20 µM in series [8] was determined as 20%.

Take `CCN(CC)c1ccc2cc(C(=O)/C=C/c3ccc(N(CCOCCOCCOCCOC)CCOCCOCCOCCOC)cc3)c(=O)oc2c1`: the IC50 is 4.6 µM in series [1] and above 50 µM in series [7]. Moreover, in series [2], the outcome was Active. In addition, the log partition coefficient (logP) in series [3] worked out at 2.2. For the same compound, the Drug uptake entry in series [4] and in series [6] was “Active” in each case. The compound further returned a solubility in series [5] of 750 µg/mL (≈ 1010 µM). For the same compound, the viability at 20 µM in series [8] was 30%.

`COCCOCCOCCOCCN(CCOCCOCCOCCOC)c1ccc(/C=C/C(=O)c2cc3ccc(OCCOCCOCCOC)cc3oc2=O)cc1`: the IC50 in series [1] and in series [7] was above 50 µM each time. For the same compound, the result in series [2] was Active. In series [3], the logP worked out at 0.3. Also, the Drug uptake entry in series [4] was “Not Active”; in series [6] it was “Active”. The solubility in series [5] was above 10000 µg/mL. The result in series [8] was inactive.

As to `COCCOCCOCCOCCN(C)c1ccc(/C=C/C(=O)c2cc3ccc(OCCOCCOCCOC)cc3oc2=O)cc1`, the IC50 in series [1] and in series [7] was above 50 µM throughout. The result in series [2] was Active. The logP in series [3] stood at 1.4. In addition, the Drug uptake result is given as “Not Active” in series [4] and “Active” in series [6]. For the same compound, in series [5], the concentration in solution (solubility) was 700 µg/mL (≈ 1060 µM). For the same compound, the result in series [8] was inactive.
